Assay results as given in ChEMBL document CHEMBL1137577, “Inhibitors of the interaction of a thyroid hormone receptor and coactivators: preliminary structure-activity relationships” (J Med Chem, 2007).
≈ marks a conversion by molar mass, not a printed value.

Assays:
[1] = biological target: T1, Thyroid hormone receptor alpha (Homo sapiens, UniProt P10827); experiment: Displacement of labeled SRC2-2 from human TRalpha by FP assay
T1 sequence (P10827 whole entry): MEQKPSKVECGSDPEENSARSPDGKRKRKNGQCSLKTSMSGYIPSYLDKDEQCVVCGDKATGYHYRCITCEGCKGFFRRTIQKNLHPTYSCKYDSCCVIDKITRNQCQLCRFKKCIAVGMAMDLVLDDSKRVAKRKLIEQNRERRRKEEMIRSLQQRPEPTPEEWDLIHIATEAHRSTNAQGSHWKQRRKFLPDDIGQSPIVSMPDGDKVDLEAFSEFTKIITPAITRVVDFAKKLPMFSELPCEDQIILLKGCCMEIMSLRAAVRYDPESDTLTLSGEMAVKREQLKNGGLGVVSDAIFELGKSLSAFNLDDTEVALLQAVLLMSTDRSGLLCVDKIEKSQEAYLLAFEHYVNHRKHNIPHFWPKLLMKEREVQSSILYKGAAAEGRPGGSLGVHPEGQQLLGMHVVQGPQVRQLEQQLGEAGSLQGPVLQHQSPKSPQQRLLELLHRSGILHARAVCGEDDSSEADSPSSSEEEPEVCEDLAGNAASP

[2] = biological target: T2, Thyroid hormone receptor beta (Homo sapiens, UniProt P10828); experiment: Displacement of labeled SRC2-2 from human TRbeta expressed in BL21 (DE3) cells FP assay; format: cell-based
T2 sequence (P10828 whole entry): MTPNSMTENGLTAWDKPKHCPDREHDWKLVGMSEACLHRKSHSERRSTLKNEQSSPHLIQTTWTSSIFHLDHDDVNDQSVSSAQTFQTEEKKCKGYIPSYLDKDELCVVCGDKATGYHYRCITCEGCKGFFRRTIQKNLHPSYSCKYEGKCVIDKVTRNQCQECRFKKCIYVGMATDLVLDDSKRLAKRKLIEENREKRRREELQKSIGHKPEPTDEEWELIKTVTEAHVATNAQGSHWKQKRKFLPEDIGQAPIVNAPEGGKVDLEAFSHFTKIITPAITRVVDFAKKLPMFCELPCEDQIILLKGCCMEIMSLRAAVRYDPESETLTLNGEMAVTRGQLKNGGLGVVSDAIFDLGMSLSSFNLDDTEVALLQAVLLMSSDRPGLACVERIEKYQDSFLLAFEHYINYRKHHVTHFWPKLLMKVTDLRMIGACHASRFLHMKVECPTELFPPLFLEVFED
In short: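 Competitive fluorescence polarization. Assay liquid was PBS containing 5% DMSO. For TRβ, hTRβ1 LBD (His6, T209-D461) was expressed in BL21 (DE3).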

ARO = experiment: Cytotoxicity against human ARO cells after 48 hrs by MTS assay; format: functional; details: Homo sapiens, ARO, 48 h; read-out: LD50 (the source's name)
U2OS = experiment: Cytotoxicity against human U2OS cells after 48 hrs by MTS assay; format: functional; details: Homo sapiens, U2OS, 48 h; read-out: LD50 (the source's name)
[3] = Permeability across artificial membrane at pH 7.4 by PAMPA assay
physchem = details: PBS

Row | Compound | IC50 [1] [µM] | IC50 [2] [µM] | CC50 (ARO) [µM] | CC50 (U2OS) [µM] | Papp [3] [×10⁻⁶ cm/s] | solubility (physchem) [µM]
1 | C=CC(=O)c1ccc(CCCCCCC)cc1 | 23 | 10.5 | 69.2 | 36.7 | – | –
2 | CCCCCCc1ccc(C(=O)CCN2CCC(C(=O)OC)CC2)cc1 | 6.3 | 3.9 | 8.2 | 19.7 | 145 | 27 (≈ 9.71 µg/mL)
3 | CCCCCCc1ccc(NC(=O)/C=C\C(=O)O)cc1 | 17.5 | 20.3 | > 200 | 148 | – | 418 (≈ 115 µg/mL)
4 | C=CC(=O)c1ccc(CC(C)(C)C)cc1 | 69.6 | 43.5 | 5.8 | 27.5 | – | –
5 | CCCCCCc1ccc(C(=O)CCBr)cc1 | 4.2 | 3 | 40.1 | 17 | – | 85 (≈ 25.3 µg/mL)
6 | CCCC(=O)Nc1cccc2c1CCCC2 | 85.3 | 69.8 | 54.7 | 101 | – | –
7 | CCCCCCc1ccc(C(=O)CCN(C)CCc2ccccc2)cc1 | 3.6 | 1.5 | 2.5 | 18.4 | – | 15 (≈ 5.27 µg/mL)
8 | CCCCCCc1ccc(C(=O)CCCBr)cc1 | > 100 | > 100 | 28.7 | 25.3 | 58 | 26 (≈ 8.09 µg/mL)
9 | C=CC(=O)[C@H]1CC[C@H](CC(C)(C)C)CC1 | 75.6 | 69.1 | 92.8 | 50.2 | – | –
10 | CCCCCCc1ccc(NC(=O)CCC(=O)O)cc1 | > 100 | > 100 | – | – | – | –
11 | CCCCCCc1ccc(C(=O)CCN(C2CCCCC2)C2CCCCC2)cc1 | 16.5 | 12.7 | – | – | – | –
12 | CCCCCCc1ccc(NC(=O)C=C(C)C)cc1 | > 100 | > 100 | > 200 | > 200 | 98 | 37 (≈ 9.6 µg/mL)
13 | C/C=C/C(=O)Nc1ccc(CCCCCC)cc1 | > 100 | > 100 | > 200 | > 200 | 432 | 42 (≈ 10.3 µg/mL)
14 | CCCCCCCc1ccc(C(=O)C=C(C)C)cc1 | > 100 | > 100 | > 200 | > 200 | – | 24 (≈ 6.2 µg/mL)
15 | C=CC(=O)c1ccc(CCCCCCCC)cc1 | 21.4 | 11.4 | 111 | 50.5 | – | –
16 | C#CC(=O)Nc1ccc(CCCCCC)cc1 | 68.9 | 35.1 | 8 | 17.1 | 621 | 60 (≈ 13.8 µg/mL)
17 | C=CC(=O)Oc1ccccc1CCCCCC | 39.1 | 8.2 | 14.6 | 19.4 | – | –
18 | CCCCCCc1ccc(C(=O)CCl)cc1 | 47.7 | 23.1 | – | – | – | –
19 | C=C(C)C(=O)c1ccc(CCCCCCC)cc1 | 52.9 | 23.2 | 10.7 | 18.7 | 43 | 37 (≈ 9.04 µg/mL)
20 | C/C=C/C(=O)c1ccc(CCCCCCC)cc1 | 18.9 | 7.6 | 1.4 | 11.6 | 7 | 41 (≈ 10 µg/mL)
21 | CCCCCCc1ccc(C(=O)CCN(C)CCO)cc1 | 3 | 1.6 | 13.2 | 13.2 | – | 97 (≈ 28.3 µg/mL)
